Laboratory results: ChEMBL document CHEMBL4145692, “Discovery of a Locally and Orally Active CXCL12 Neutraligand (LIT-927) with Anti-inflammatory Effect in a Murine Model of Allergic Airway Hypereosinophilia” (J Med Chem, 2018)
Calls of active or inactive are those of the source. No cut-off for these calls is given here.

Tests used:
Mus musculus [1] = assay: Inhibition of lymphocytes infiltration in Balb/c mouse model of 8 day model of allergic eosinophilic airway inflammation at 300 nmol/kg dosed intranasally 2 hrs before ovalbumin challenge by hemocytometry; type: functional, organism-based
In short: (§1)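 OVA/alum-sensitized Balb/c mice challenged intranasally with OVA on days 5–7. Compounds at 300 nmol/kg in 10% PBS/Cdx given intranasally 2 h before each challenge. BAL 24 h after the last challenge; eosinophils, neutrophils and lymphocytes counted by hemocytometer and differential cytospin; n=6/group.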

[2] = Thermodynamic solubility in pH 7.4 PBS/Cdx buffer incubated for 24 hrs at 22 degC by HPLC method; type: physicochemical; conditions: read-out: Therm_solubility
In short: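 Powder dissolved to saturation in pH 7.4 PBS (100 mM sodium phosphate, 150 mM NaCl), or in PBS with 10% Cdx, and shaken 24 h. After centrifugation, supernatant quantified by HPLC against a per-compound calibration line prepared from the DMSO stock.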

Mus musculus [3] = assay: Anti-inflammatory activity in Balb/c mouse model of hypereosinophilia assessed as inhibition of eosinophil infiltration at 350 umol/kg, ip dosed 2 hrs before allergen challenge; type: functional
In short: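 Balb/c mice sensitized with OVA/alum i.p. and challenged intranasally with OVA on 3 consecutive days. Compounds given i.p. 2 h before each challenge: neutraligands 350 μmol/kg in PBS/CMC 1%, AMD3100 12.6 μmol/kg, dexamethasone 2.5 μmol/kg. BAL 24 h after the last challenge; absolute eosinophil counts; mean ± SEM, n=6/group.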

[4] = Kinetic solubility in pH 7.4 HEPES-BSA buffer at 5 uM incubated for 24 hrs at 20 degC by HPLC method; type: physicochemical; conditions: read-out: Kinetic_solubility
In short: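 Compound added from 10 mM DMSO stock to 5 μM in pH 7.4 HEPES-BSA buffer (1 g/L BSA), shaken 24 h at 20 °C. After centrifugation, supernatant concentration measured by HPLC against 5 and 10 μM standards.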

Mus musculus [5] = assay: Toxicity in Balb/c mouse model of hypereosinophilia assessed as reduction in spleen weight at 12.6 umol/kg, ip dosed daily 2 hrs before allergen challenge for 3 days and measured 24 hrs after last dose; type: organism-based; conditions: in vivo
In short: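 Same OVA model with i.p. dosing 2 h before each of the three challenges: neutraligands 350 μmol/kg in PBS/CMC 1%, AMD3100 12.6 μmol/kg, dexamethasone 2.5 μmol/kg. Body and spleen weight loss recorded 24 h after three daily administrations; n=6/group.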

[6] = molecular target: C-C motif chemokine 2 (Homo sapiens) (UniProt P13500); assay: Binding affinity to CCL2 (unknown origin) assessed as inhibition of CCL2-induced increase in intracellular calcium level in EGFP-tagged CCR2 expressing HEK cells at 10 uM
[7] = Chemical stability in pH 7.4 PBS buffer assessed as parent compound remaining at 10 uM incubated for 24 hrs by RP-HPLC method; type: physicochemical; conditions: read-out: Stability
In short: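 Compound diluted from DMSO stock to 10 μM final (1% DMSO) in PBS pH 7.4, or in PBS with 10% w/w (2-hydroxypropyl)-β-cyclodextrin. Sampled at t0, 2, 4, 6 and 24 h and injected directly onto RP-HPLC. Percent remaining relative to t0 from peak area.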

Mus musculus [8] = assay: Inhibition of eosinophil infiltration in Balb/c mouse model of 8 day model of allergic eosinophilic airway inflammation at 300 nmol/kg dosed intranasally 2 hrs before ovalbumin challenge by hemocytometry; type: functional; conditions: inhaled or nasal; in short: as §1
Mus musculus [9] = assay: Anti-asthma activity in Balb/c mouse model of mouse model of hypereosinophilia assessed as inhibition of eosinophil recruitment at 1400 umol/kg, po dosed intranasally 2 hrs before ovalbumin challenge by hemocytometry; type: functional; conditions: in the assay text read “po dosed” for “po dosed intranasally”
In short: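 OVA-sensitized 9-week-old male Balb/c mice (50 μg OVA on 2 mg alum i.p., days 0–2; intranasal OVA 10 μg, days 5–7). Compound at 1400 μmol/kg in PBS/MC 0.5%/Tween 80 0.05% given by gavage 2 h before each challenge. BAL 24 h after the last challenge; eosinophils counted by hemocytometer and Diff-Quick cytospin (≥400 cells); n=6/group.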

Mus musculus [10] = assay: Inhibition of eosinophil infiltration in Balb/c mouse model of 8 day model of allergic eosinophilic airway inflammation dosed intranasally 2 hrs before ovalbumin challenge by hemocytometry; type: functional, organism-based
In short: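 Same intranasal OVA model with dose-response treatment in PBS/Cdx 10% given 2 h before each challenge. Percent inhibition of BAL eosinophil recruitment; mean ± SEM, n=6/group.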

[11] = molecular target: Stromal cell-derived factor 1 (Homo sapiens, UniProt P48061); assay: Binding affinity to CXCL12 (unknown origin) assessed as inhibition of CXCL12 -induced increase in intracellular calcium level in EGFP-tagged CXCR4 expressing HEK cells at 10 uM; type: cell-based
In short: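 TRIC-r calcium assay, neutraligand protocol. Compound at 10 μM (DMSO control) tested against calcium responses triggered by 5 nM of each chemokine on its receptor line: CXCL12 on EGFP-CXCR4⁺ HEK, CCL17 or CCL22 on EGFP-CCR4⁺ HEK, CCL5 on EGFP-CCR5⁺ HEK, CCL2 on EGFP-CCR2⁺ HEK. Mean ± SD, n=3.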

Sequence of Stromal cell-derived factor 1 (P48061 whole entry): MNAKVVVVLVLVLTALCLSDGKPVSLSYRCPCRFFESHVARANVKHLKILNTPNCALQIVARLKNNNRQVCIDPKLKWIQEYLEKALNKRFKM
Sequence of C-C motif chemokine 2 (Homo sapiens) (P13500 24-99 limits assumed): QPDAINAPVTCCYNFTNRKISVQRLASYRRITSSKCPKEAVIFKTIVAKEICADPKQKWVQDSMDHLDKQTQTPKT

COc1cc(-c2cc(-c3ccc(Cl)cc3)nc(=O)[nH]2)ccc1O
inhibition (Mus musculus [1]): inactive | solubility thermodynamic at 24 h [2]: > 5000 µM | inhibition in vivo at 350 µmol/kg (Mus musculus [3]): 55% | solubility kinetic at 24 h, 5 µM [4]: > 5 µM | Activity (Mus musculus [5]): Non-Toxic | inhibition [6]: inactive | remaining at 24 h, 10 µM [7]: 100% | inhibition in vivo at 0.3 µmol/kg (Mus musculus [8]): 48% | inhibition in vivo at 1400 µmol/kg (Mus musculus [9]): 62% | IC50 (Mus musculus [10]): 310 nmol/kg | inhibition [11]: Active
